Here are results for ten compounds from ChEMBL document CHEMBL1124927, “Synthesis and structure-activity relationships of new 7-[3-(fluoromethyl)piperazinyl]- and -(fluorohomopiperazinyl)quinolone antibacterials” (1990).

In brackets after ≈: the same amount, converted by molar mass.

As usually defined, the MIC is the smallest concentration in the dilution series that meets the test's criterion for growth inhibition. A high value points to a need for much substance. A word on the ED50: it is the midpoint of the dose-response relation. Low values mean greater potency, high ones weaker potency.

The subject of experiment [1] is Escherichia coli. Put plainly: In vitro minimal inhibitory concentration against Escherichia coli ATCC 25922 (Ec(A)). Format: functional. Put shortly:
(§1)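 Agar dilution: two-fold serial drug dilutions in Mueller–Hinton agar; plates inoculated with 1–5 × 10⁴ CFU via Steers multiple inocula replicator; incubated 18 h at 35 °C. MIC = lowest concentration preventing macroscopic growth.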

Experiment [2] concerns Morganella morganii. Put plainly: In vitro minimal inhibitory concentration against Morganella morganii CMC-84-39 (Mn). Format: functional. The method in brief:
as §1

The test system of experiment [3] is Escherichia coli. Description: animal or person. The note with it: in Mus musculus, po.
Experiment [4] concerns Staphylococcus aureus. Put plainly: Median effective dose against female mice infected with Staphylococcus aureus Smith after oral administration. It counts as functional. The method in brief: (§2)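 CD-1 female mice (20 ± 2 g) infected ip with 0.5 mL standardized bacterial suspension (E. coli #311 in trypticase–soy broth; S. aureus Smith in 5% hog gastric mucin). Dosed 0.5 h post-infection, oral or subcutaneous, 2-fold dose increments in 0.5 mL 0.2% aqueous agar; five mice per dose. 7-day survival pooled from three tests; ED50 by probit analysis, 95% confidence limits.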

Experiment [5] concerns Staphylococcus aureus. Put plainly: In vitro minimal inhibitory concentration against Staphylococcus aureus ATCC 29213 (Sa(B)). Format: functional. The method in brief: as §1
Experiment [6] relates to Escherichia coli. Put plainly: In vitro minimal inhibitory concentration against Escherichia coli #311 (Ec(B)). It counts as functional. The method in brief: as §1
Experiment [7] deals with Escherichia coli. Description: animal or person. Conditions: in Mus musculus, sc.
Experiment [8] concerns Staphylococcus aureus. Description: Median effective dose against female mice infected with Staphylococcus aureus Smith after subcutaneous administration. It counts as functional. The note with it: sc. Put shortly:
as §2

The test system of experiment [9] is Staphylococcus aureus. Description: In vitro minimal inhibitory concentration against Staphylococcus aureus Smith (MP) (Sa(A)). It counts as functional. The method in brief:
as §1

The test system of experiment [10] is Enterococcus faecalis. Description: In vitro minimal inhibitory concentration against Streptococcus faecalis UCI-85 (Sf(U)). It counts as functional. The method in brief: as §1
For experiment [11], the system named is Enterococcus faecalis. Put plainly: In vitro minimal inhibitory concentration Streptococcus faecalis VGH-84 (Sf(V)). Format: functional. Put shortly:
as §1

The subject of experiment [12] is Enterobacter cloacae. Description: (§3) In vitro minimal inhibitory concentration against Enterobacter cloacae VGH-84-39 (Et(c)). It counts as functional. The method in brief: as §1
Experiment [13] deals with Pseudomonas aeruginosa. Description: In vitro minimal inhibitory concentration against Pseudomonas aeruginosa 12-4-4 (Pa). It counts as functional. The method in brief: as §1
Experiment [14] deals with Enterobacter cloacae. The experiment is described as §3. It counts as functional. The source holds these as a separate data set.
Experiment [15] can be described thus: Ratio of ED50 value of (po/sc) was determined for Escherichia coli #311. Format: functional. The method in brief: (§4)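 Oral and subcutaneous ED50 values from ip-infected CD-1 female mice (treated 0.5 h post-infection, 2-fold doses in 0.2% aqueous agar, five mice/dose, 7-day survival, three pooled tests, probit analysis); ratio taken as po ED50 divided by sc ED50, as an index of absorption.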

The test system of experiment [16] is Escherichia coli. Put plainly: Median effective dose against female mice infected with Escherichia coli #311 after subcutaneous administration. It counts as functional. Conditions: sc. The method in brief: as §2
Experiment [17] is described as follows: Ratio of ED50 value of (po/sc) was determined for Staphylococcus aureus Smith. Format: functional. The method in brief:
as §4

The test system of experiment [18] is Escherichia coli. Description: Median effective dose against female mice infected with Escherichia coli #311 after oral administration. Format: functional. The method in brief: as §2

Consider `O=C(O)c1cn(C2CC2)c2cc(N3CCNCC3)c(F)cc2c1=O` [CIPROFLOXACIN], for which the MIC in experiment [1] was at most 0.015 µg/mL; in experiment [2] it was 0.015 µg/mL (≈ 0.0453 µM); in experiment [5] it was 1 µg/mL (≈ 3.02 µM); in experiment [6], at most 0.015 µg/mL; in experiment [9], 0.25 µg/mL (≈ 0.754 µM); in experiment [10], 1 µg/mL (≈ 3.02 µM). In experiment [11], this compound came in with an MIC of 1 µg/mL (≈ 3.02 µM). Further, the median effective dose (ED50) in experiment [3] worked out at 0.49 mg/kg; in [4], 3.8 mg/kg; in [7], 0.07 mg/kg; in experiment [8] it was 0.69 mg/kg.

For the compound `O=C(O)c1cn(-c2ccc(F)cc2)c2cc(N3CCNC(CF)C3)c(F)cc2c1=O` (stereo not given), the MIC came to 0.25 µg/mL (≈ 0.599 µM) in [1]; 1 µg/mL (≈ 2.4 µM) in [2]; 0.25 µg/mL (≈ 0.599 µM) in experiment [12]; 0.5 µg/mL (≈ 1.2 µM) in experiment [5]; 0.25 µg/mL (≈ 0.599 µM) in [6]; 8 µg/mL (≈ 19.2 µM) in [13]. Further, the MIC in [9] came to 0.25 µg/mL (≈ 0.599 µM); in experiment [10], 4 µg/mL (≈ 9.58 µM); in experiment [11], 4 µg/mL (≈ 9.58 µM).

For `O=C(O)c1cn(C2CC2)c2cc(N3CCCNCC3)c(F)cc2c1=O`, the MIC in [1] amounted to 0.03 µg/mL (≈ 0.0869 µM); in experiment [2] it was 0.03 µg/mL (≈ 0.0869 µM); in experiment [5], 2 µg/mL (≈ 5.79 µM); in [6] it was 0.03 µg/mL (≈ 0.0869 µM); in experiment [13], 1 µg/mL (≈ 2.9 µM); in experiment [9] it was 0.25 µg/mL (≈ 0.724 µM). For the same compound, the values for the MIC in [14], in experiment [10] and in experiment [11] were 0.03 µg/mL (≈ 0.0869 µM), 2 µg/mL (≈ 5.79 µM) and 1 µg/mL (≈ 2.9 µM), respectively.

In the case of `CCn1cc(C(=O)O)c(=O)c2cc(F)c(N3CCNC(CF)C3)cc21` (stereo not given), the MIC in experiment [1] is 0.12 µg/mL (≈ 0.342 µM); in experiment [2], 0.12 µg/mL (≈ 0.342 µM); in [5] it was 0.25 µg/mL (≈ 0.712 µM); in experiment [6], at most 0.12 µg/mL; in experiment [13] it was 32 µg/mL (≈ 91.1 µM); in experiment [9] it was at most 0.12 µg/mL. Further, the MIC came to 0.12 µg/mL (≈ 0.342 µM) in experiment [14], 4 µg/mL (≈ 11.4 µM) in experiment [10] and 2 µg/mL (≈ 5.69 µM) in experiment [11]. The ED50 in experiment [4] worked out at 6 mg/kg; in experiment [8], 2.6 mg/kg; in experiment [16] it was 3 mg/kg; in experiment [18], 2.8 mg/kg. Besides, the Ratio in experiment [15] turned out to be 1; in experiment [17], 2.3.

`O=C(O)c1cn(C2CC2)c2cc(N3CCNC(CF)C3)c(F)cc2c1=O` (stereo not given): the MIC in experiment [1] was found to be 0.06 µg/mL (≈ 0.165 µM); in experiment [2], 0.12 µg/mL (≈ 0.33 µM); in experiment [5] it was 0.25 µg/mL (≈ 0.688 µM); in experiment [6] it was 0.03 µg/mL (≈ 0.0826 µM); in experiment [13] it was 2 µg/mL (≈ 5.5 µM); in [9], 0.12 µg/mL (≈ 0.33 µM). Further, the results for the MIC in experiment [14], in [10] and in experiment [11] were 0.12 µg/mL (≈ 0.33 µM), 2 µg/mL (≈ 5.5 µM) and 1 µg/mL (≈ 2.75 µM), respectively. In addition, the ED50 was determined as 2.8 mg/kg in experiment [4]; 0.94 mg/kg in [8]; 0.6 mg/kg in experiment [16]; 1.2 mg/kg in experiment [18] (Escherichia coli, po). For the same compound, the Ratio in [15] was determined as 2; in experiment [17], 3.

Consider `O=C(O)c1cn(C2CC2)c2cc(N3CCNCC(F)C3)c(F)cc2c1=O` (stereo not given), for which the MIC in experiment [1] came to 0.03 µg/mL (≈ 0.0826 µM); in experiment [2] it was 0.06 µg/mL (≈ 0.165 µM); in [5] it was 1 µg/mL (≈ 2.75 µM); in experiment [6], 0.03 µg/mL (≈ 0.0826 µM); in [13] it was 2 µg/mL (≈ 5.5 µM); in experiment [9], 0.25 µg/mL (≈ 0.688 µM). For the same compound, the MIC came out at 0.06 µg/mL (≈ 0.165 µM) in experiment [14], 4 µg/mL (≈ 11 µM) in [10] and 4 µg/mL (≈ 11 µM) in experiment [11].

Consider `CCn1cc(C(=O)O)c(=O)c2cc(F)c(N3CCNC(C(F)F)C3)c(F)c21` (stereo not given), for which the MIC in experiment [1] was determined as 0.5 µg/mL (≈ 1.29 µM); in [2], 1 µg/mL (≈ 2.58 µM); in experiment [5] it was 0.25 µg/mL (≈ 0.645 µM); in [6] it was 0.5 µg/mL (≈ 1.29 µM); in [13] it was 32 µg/mL (≈ 82.6 µM); in experiment [9] it was 0.12 µg/mL (≈ 0.31 µM). Further, the MIC in experiment [14] is 1 µg/mL (≈ 2.58 µM); in [10] it was 4 µg/mL (≈ 10.3 µM); in experiment [11], 4 µg/mL (≈ 10.3 µM).

`O=C(O)c1cn(C2CC2)c2cc(N3CCNCC(O)C3)c(F)cc2c1=O` (stereo not given): the MIC worked out at 0.25 µg/mL (≈ 0.692 µM) in experiment [1]; 0.12 µg/mL (≈ 0.332 µM) in experiment [2]; 16 µg/mL (≈ 44.3 µM) in experiment [5]; 0.5 µg/mL (≈ 1.38 µM) in experiment [6]; 2 µg/mL (≈ 5.53 µM) in experiment [13]; 4 µg/mL (≈ 11.1 µM) in experiment [9]. Further, the figures for the MIC in experiment [14], in experiment [10] and in experiment [11] were 0.25 µg/mL (≈ 0.692 µM), 16 µg/mL (≈ 44.3 µM) and 16 µg/mL (≈ 44.3 µM), respectively.

As for `CCn1cc(C(=O)O)c(=O)c2cc(F)c(N3CCNC(CO)C3)cc21.Cl` (stereo not given), the MIC in experiment [1] turned out to be 2 µg/mL; in experiment [2], 0.5 µg/mL; in [5] it was 32 µg/mL; in experiment [6], 1 µg/mL; in experiment [13], 64 µg/mL; in [9] it was 8 µg/mL. Besides, the MIC in experiment [14] was 1 µg/mL; in [10], 16 µg/mL; in experiment [11] it was 16 µg/mL.

`CC1CN(c2cc3c(cc2F)c(=O)c(C(=O)O)cn3C2CC2)CCN1` (stereo not given): the MIC was at most 0.015 µg/mL in experiment [1]; 0.03 µg/mL (≈ 0.0869 µM) in experiment [2]; 0.5 µg/mL (≈ 1.45 µM) in experiment [5]; at most 0.015 µg/mL in experiment [6]; 0.25 µg/mL (≈ 0.724 µM) in experiment [13]; 0.12 µg/mL (≈ 0.347 µM) in [9]. Moreover, the MIC was found to be 0.015 µg/mL (≈ 0.0434 µM) in experiment [14], 2 µg/mL (≈ 5.79 µM) in [10] and 1 µg/mL (≈ 2.9 µM) in experiment [11]. The ED50 in [4] stood at 2.4 mg/kg; in experiment [8] it was 0.61 mg/kg; in experiment [16], 0.09 mg/kg; in [18] (Escherichia coli, po), 0.42 mg/kg. Besides, the Ratio in experiment [15] was found to be 4.7; in [17] it was 3.9.
